# Target: OR13C7 (Homo sapiens) (UniProt P0DN81)
# Settings: stereoisomer not certain
# Outline: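 Whether a receptor–molecule pair is responsive (active) rests on the original authors' judgment that its measured signal was statistically different from baseline. Pairs without that judgment are non-responsive (inactive). Sources used varied assay methods, commonly transient luciferase assays in mammalian cell lines.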
# 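Note: active if original authors judged signal statistically different from baseline.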
# OR13C7 (Homo sapiens), sequence (P0DN81 whole entry): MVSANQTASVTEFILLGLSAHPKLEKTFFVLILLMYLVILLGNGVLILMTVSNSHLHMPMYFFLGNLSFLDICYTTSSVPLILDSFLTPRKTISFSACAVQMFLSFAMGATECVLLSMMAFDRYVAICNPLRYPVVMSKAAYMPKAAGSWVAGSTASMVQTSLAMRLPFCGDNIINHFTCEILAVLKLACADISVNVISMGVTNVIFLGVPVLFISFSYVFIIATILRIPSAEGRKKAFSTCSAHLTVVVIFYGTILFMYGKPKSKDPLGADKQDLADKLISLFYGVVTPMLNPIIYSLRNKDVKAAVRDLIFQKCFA
row,Structure (SMILES),odorant receptor agonist call
1,CC1CCCCCCCCCCCCC(=O)C1 (configuration not stated),inactive
2,CC(=O)c1c(C)c([N+](=O)[O-])c(C(C)(C)C)c([N+](=O)[O-])c1C,inactive
